Screens deposited in PubChem by The Scripps Research Institute Molecular Screening Center.
This is a sample that favours compounds with a hit; in the whole collection about 1.9% have one here.
PLC-gamma1 inh – PLC-gamma1 enzyme inhibitors, primary screen, biochemical, fluorescence, purified enzyme; fluorogenic substrate; inhibition, % at 12.2 µM; hit rate 0.84% among 370,000; AID 720700, 2013; 1-phosphatidylinositol 4,5-bisphosphate phosphodiesterase gamma-1 (Homo sapiens), P19174; in the data active = inhibition above about 9.5%
PLC-beta3 inh – human PLC-beta3 inhibitors, primary screen, biochemical, fluorescence; Purified PLC-beta3, fluorogenic substrate; inhibition, % at 12.2 µM; hit rate 0.18% among 370,000; 1-phosphatidylinositol 4,5-bisphosphate phosphodiesterase beta-3 (Homo sapiens), Q01970; in the data active = inhibition above about 11%;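 also: 0% = median of compound wells on plate and 100% = full blocker control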
TbMetRS inhib – T. brucei MetRS inhibitors, primary screen, biochemical, luminescence; inhibition, % at 11.9 µM; purified T. brucei MetRS, ATP depletion, Kinase-Glo luminescence; methionyl-tRNA synthetase (Trypanosoma brucei brucei); hit rate 0.4% among 360,000;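 active = inhibition above a per-plate cutoff of the control wells' mean inhibition plus 3 SD, cut at about 5.5% in these data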;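 also: 0% = DMSO wells median and 100% = median of wells with control inhibitor compound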
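Material: T. brucei methionyl-tRNA synthetase, purified; reagent: substrates ATP, L-methionine and bulk Escherichia coli tRNA; dosing: 11.9 µM single point; timing: 15 min plus 2 h at 25 °C; detection: luminescence of leftover ATP; evaluation: % inhibition; control set: DMSO-only wells as low control; replicates: singlicate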
sPLA2-III inh – human group III sPLA2 inhibitors, primary screen, biochemical, QFRET, BODIPY PC-A2 liposome substrate; Group 3 secretory phospholipase A2 (Homo sapiens), Q9NZ20; QFRET BODIPY PC-A2 liposome hydrolysis, fluorescence; inhibition, % at 12.2 µM; hit rate 0.56% among 370,000;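 active = inhibition above mean plus 3 SD of compounds lying within the high and low control bounds, cut at about 19% in these data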;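 also: 0% = median of test compound wells and 100% = no enzyme DMSO wells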
Target sequence (Q9NZ20 whole entry, looked up): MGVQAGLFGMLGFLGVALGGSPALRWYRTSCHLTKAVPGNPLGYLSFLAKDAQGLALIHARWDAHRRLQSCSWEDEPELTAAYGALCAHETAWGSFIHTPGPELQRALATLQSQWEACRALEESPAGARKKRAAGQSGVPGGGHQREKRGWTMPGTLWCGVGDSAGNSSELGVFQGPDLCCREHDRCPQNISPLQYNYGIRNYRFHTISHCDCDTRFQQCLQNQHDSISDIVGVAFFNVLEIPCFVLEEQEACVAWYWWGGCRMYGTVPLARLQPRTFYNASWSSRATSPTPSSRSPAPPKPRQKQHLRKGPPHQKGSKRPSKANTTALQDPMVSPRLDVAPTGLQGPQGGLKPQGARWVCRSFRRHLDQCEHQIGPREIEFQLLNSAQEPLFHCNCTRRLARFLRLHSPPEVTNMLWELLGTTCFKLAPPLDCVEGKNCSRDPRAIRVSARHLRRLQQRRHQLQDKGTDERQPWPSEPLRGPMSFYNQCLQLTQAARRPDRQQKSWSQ
Numbers without * were called inactive.

How did COc1cc(=O)n(C)c2ccccc12 do in these assays?
PLC-gamma1 inh: 2; PLC-beta3 inh: 3; TbMetRS inhib: -1; sPLA2-III inh: 2

What do the screens show for `CC(OC(=O)c1ccco1)C(=O)Nc1ccc(C(F)(F)F)cc1` (stereo not given)?
PLC-gamma1 inh: 12*; PLC-beta3 inh: -2; TbMetRS inhib: 0; sPLA2-III inh: -4

How did CN1C(=O)C2(NCCc3c2[nH]c2ccccc32)c2ccccc21 (stereo not given) do in these assays?
PLC-gamma1 inh: 3; PLC-beta3 inh: 0; TbMetRS inhib: 0; sPLA2-III inh: -1

Results for Cc1ccc(OCCSCc2nc3ccccc3[nH]2)cc1 ?
PLC-gamma1 inh: -17; PLC-beta3 inh: -15; TbMetRS inhib: 6.8*; sPLA2-III inh: -10

Results for COc1ccc(N2CCN(c3oc(COc4ccccc4)nc3C#N)CC2)cc1 ?
PLC-gamma1 inh: 2; PLC-beta3 inh: -2; TbMetRS inhib: 0; sPLA2-III inh: -10

Results for CC(C)N1CCCCC(NC(=O)c2cccs2)C1=O (stereo not given) ?
PLC-gamma1 inh: 2; PLC-beta3 inh: 1; sPLA2-III inh: 16

Results for O=C(c1cccs1)N1C[C@H](O)[C@@H](n2cc(C3CC3)nn2)C[C@@H]1c1ccccc1 ?
PLC-gamma1 inh: 11*; PLC-beta3 inh: 4; TbMetRS inhib: -1; sPLA2-III inh: 0

What do the screens show for `CC(=O)Nc1ccc(S(=O)(=O)NCCNS(=O)(=O)c2ccc(NC(C)=O)cc2)cc1`?
PLC-gamma1 inh: -4; PLC-beta3 inh: -6; TbMetRS inhib: 0; sPLA2-III inh: -3

Results for CC1(NC(=O)Nc2ccccc2)CCS(=O)(=O)C1 (stereo not given) ?
PLC-gamma1 inh: 1; PLC-beta3 inh: -5; TbMetRS inhib: -1; sPLA2-III inh: 4

How did CC(C)(C)C(=O)O[C@@H]1CCC[C@@]2(C(=O)N(Cc3ccccc3)c3ccccc32)[C@H]1NC(=O)CCc1ccccc1 do in these assays?
PLC-gamma1 inh: 1; PLC-beta3 inh: 6; sPLA2-III inh: -11

Results for CCc1nnc(NC(=O)CSc2ccc(-c3nc4ccccc4[nH]3)cn2)s1 ?
PLC-gamma1 inh: -19; PLC-beta3 inh: -23; TbMetRS inhib: 9.9*; sPLA2-III inh: -14

What do the screens show for `C=CCN1C(=O)[C@@H](CC(=O)NCc2cccc(C(F)(F)F)c2)[C@]2(C(=O)OC)CCCCC=C12`?
PLC-gamma1 inh: 1; PLC-beta3 inh: 4; sPLA2-III inh: -7

What do the screens show for `O=C1NC[C@@H](CCCCN2CCN(CCC3CCCCC3)C(=O)C2=O)N(Cc2ccccc2)C1=O`?
PLC-gamma1 inh: 14*; PLC-beta3 inh: 6; TbMetRS inhib: 0; sPLA2-III inh: 5

Results for Cc1cc(C)cc(C(=O)OCCCN(C)C2CN(Cc3cn(Cc4cccc(F)c4)nn3)S(=O)(=O)C2)c1 (stereo not given) ?
PLC-gamma1 inh: 3; PLC-beta3 inh: 0; sPLA2-III inh: -27

Results for COc1ccccc1N1CCN(S(=O)(=O)c2ccc3c(c2)CCC(=O)N3)CC1 ?
PLC-gamma1 inh: 1; PLC-beta3 inh: 0; sPLA2-III inh: -3

How did c1ccc(SCc2nc3ccccc3[nH]2)cc1 do in these assays?
PLC-gamma1 inh: 3; PLC-beta3 inh: -1; TbMetRS inhib: 6.5*; sPLA2-III inh: -5

What do the screens show for `COC(=O)c1c(-c2c(Cl)cccc2Cl)noc1C(=O)NN`?
PLC-gamma1 inh: -2; PLC-beta3 inh: -13; TbMetRS inhib: 0; sPLA2-III inh: -23

What do the screens show for `CCCc1ccc(C2C3=C(CC(C)(C)CC3=O)NC3=C2C(=O)c2ccccc23)cc1` (stereo not given)?
PLC-gamma1 inh: 10*; PLC-beta3 inh: 6; TbMetRS inhib: -1; sPLA2-III inh: 1

How did CCOc1ccc(NC(=O)Nc2cnccn2)cc1 do in these assays?
PLC-gamma1 inh: 0; PLC-beta3 inh: -2; TbMetRS inhib: 1; sPLA2-III inh: 3

How did CC(=O)c1c(C)[nH]c(C(=O)OCC(=O)Nc2cc(Cl)ccc2[N+](=O)[O-])c1C do in these assays?
PLC-gamma1 inh: 11*; PLC-beta3 inh: 10; TbMetRS inhib: 0; sPLA2-III inh: 0

How did CC(NO)/C(=N\O)c1cccs1 (stereo not given) do in these assays?
PLC-gamma1 inh: 4; PLC-beta3 inh: -4; TbMetRS inhib: 0; sPLA2-III inh: 24*

How did Cc1ccc(-n2c(=S)[nH]c3nc4c(cc3c2=O)COC(C)(C)C4)cc1 do in these assays?
PLC-gamma1 inh: 6; PLC-beta3 inh: 1; TbMetRS inhib: 0; sPLA2-III inh: -4

What do the screens show for `O=C(CNc1cccc([N+](=O)[O-])c1)N1CCN(S(=O)(=O)c2ccc(Cl)cc2)CC1`?
PLC-gamma1 inh: 1; PLC-beta3 inh: 12*; TbMetRS inhib: 0; sPLA2-III inh: 6
